In ChEMBL document CHEMBL1177864, “Synthesis and biological evaluation of some thio containing pyrrolo [2,3-d]pyrimidine derivatives for their anti-inflammatory and anti-microbial activities” (2010):
Values after ≈ are worked out from the molar mass of the structure shown. Active and inactive are the calls of the source. The rule behind the calls is not given here.

Columns and labels:
Rattus norvegicus [1] = assay: Antiinflammatory activity in Sprague-Dawley rat assessed as inhibition of carrageenan-induced paw edema at 50 to 70 mg/kg, sc administered 1 hr before carrageenan challenge measured after 1 hr relative to control; format: functional; settings: dose mg/kg 50-70; route subcutaneous
How it was run: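 One hour later, baseline right hind paw volume was taken, then 0.05 mL of 1% carrageenan in sterile pyrogen-free 0.9% NaCl was injected into the plantar aponeurosis. Paw volume was read by water plethysmometer at 1, 2, 3 and 4 h. % inhibition = (1 − Rt/Rc) × 100 against carrageenan-only controls (n=5).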

Rattus norvegicus [2] = assay: Antiinflammatory activity in Sprague-Dawley rat assessed as inhibition of carrageenan-induced paw edema at 50 to 70 mg/kg, sc administered 1 hr before carrageenan challenge measured after 4 hrs relative to control; settings: dose mg/kg 50-70; route subcutaneous
Rattus norvegicus [3] = assay: Antiinflammatory activity in Sprague-Dawley rat assessed as inhibition of carrageenan-induced paw edema at 50 to 70 mg/kg, sc administered 1 hr before carrageenan challenge measured after 2 hrs relative to control; settings: dose mg/kg 50-70; route subcutaneous
Rattus norvegicus [4] = assay: Antiinflammatory activity in Sprague-Dawley rat assessed as inhibition of carrageenan-induced paw edema at 50 to 70 mg/kg, sc administered 1 hr before carrageenan challenge measured after 3 hrs relative to control; settings: dose mg/kg 50-70; route subcutaneous
Staphylococcus aureus [5] = assay: Antimicrobial activity against Staphylococcus aureus ATCC 29213 after 24 hrs by microdilution assay; format: functional; settings: ATCC 29213, 24 h
How it was run: (§1)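 MIC by microdilution following NCCLS 1997 guidelines. Compounds were serially two-fold diluted in DMSO from 1024 down to […], mixed with sterile nutrient agar, and inoculum was added to each well. MIC was read as the lowest concentration giving complete absence of macroscopic growth. Controls were DMSO, organism alone and medium alone. Bacteria were precultured on MHA at 37 °C overnight; Candida on SDA at 35 °C.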

Staphylococcus aureus [6] = assay: Antimicrobial activity against Staphylococcus aureus ATCC 29213 at 25 ug/disk by disk diffusion method; format: functional; settings: read-out: DIZ
How it was run: (§2)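 Disc diffusion sensitivity test as per Bauer et al. Bacteria were subcultured on Mueller-Hinton agar overnight at 37 °C; Candida on SDA at 35 °C for 24-48 h, each passaged at least twice. DMSO served as solvent control; amoxicillin and fluconazole were references. Read-out was the inhibition zone.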

Mycolicibacterium phlei [7] = assay: Antimicrobial activity against Mycobacterium phlei ATCC 10142 at 25 ug/disk by disk diffusion method; format: functional, organism-based; how it was run: as §2
Escherichia coli [8] = assay: Antimicrobial activity against Escherichia coli ATCC 25922 after 24 hrs by microdilution assay; format: functional; settings: ATCC 25922, 24 h
How it was run: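 MIC by microdilution following NCCLS 1997 guidelines. Bacteria were subcultured on Mueller-Hinton agar overnight at 37 °C and passaged at least twice. Compounds were serially two-fold diluted in DMSO (1024 down to 16), mixed with nutrient agar, and inoculated. MIC was the lowest concentration with no macroscopic growth. DMSO, organism-only and medium-only controls were included, with amoxicillin as reference.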

Pseudomonas aeruginosa [9] = assay: Antimicrobial activity against Pseudomonas aeruginosa ATCC […] at 25 ug/disk by disk diffusion method; format: functional; settings: read-out: DIZ; how it was run: as §2
Escherichia coli [10] = assay: Antimicrobial activity against Escherichia coli ATCC 25922 at 25 ug/disk by disk diffusion method; format: functional; settings: read-out: DIZ; how it was run: as §2
Bacillus subtilis [11] = assay: Antimicrobial activity against Bacillus subtilis ATCC 6633 at 25 ug/disk by disk diffusion method; format: functional; settings: read-out: DIZ; how it was run: as §2
Pseudomonas aeruginosa [12] = assay: Antimicrobial activity against Pseudomonas aeruginosa ATCC […] after 24 hrs by microdilution assay; format: functional
How it was run: (§3)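 MIC by micro-dilution per NCCLS 1997. Bacteria were subcultured overnight on Mueller-Hinton agar at 37 °C and passaged at least twice. Compounds were serially two-fold diluted in DMSO (1024 down to 16 stock levels) and mixed with sterile nutrient agar, then inoculum was added to the wells. MIC is the lowest concentration giving complete inhibition of macroscopic growth. Controls were DMSO, organism alone and medium alone.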

Candida albicans [13] = assay: Antimicrobial activity against Candida albicans ATCC 10231 at 25 ug/disk by disk diffusion method; format: functional, organism-based; how it was run: as §2
Bacillus subtilis [14] = assay: Antimicrobial activity against Bacillus subtilis ATCC 6633 after 24 hrs by microdilution assay; format: functional; settings: ATCC 6633, 24 h; how it was run: as §3
Mycolicibacterium phlei [15] = assay: Antimicrobial activity against Mycobacterium phlei ATCC 10142 at 4 ug/disk by disk diffusion method; format: functional, organism-based
Staphylococcus aureus [16] = assay: Antimicrobial activity against Staphylococcus aureus ATCC 29213 at 4 ug/disk by disk diffusion method; format: functional, organism-based
Pseudomonas aeruginosa [17] = assay: Antimicrobial activity against Pseudomonas aeruginosa ATCC […] at 4 ug/disk by disk diffusion method; format: functional, organism-based
Candida albicans [18] = assay: Antimicrobial activity against Candida albicans ATCC 10231 after 48 hrs by microdilution assay; format: functional; settings: ATCC 10231, 48 h; how it was run: as §1
Escherichia coli [19] = assay: Antimicrobial activity against Escherichia coli ATCC 25922 at 4 ug/disk by disk diffusion method; format: functional, organism-based
Bacillus subtilis [20] = assay: Antimicrobial activity against Bacillus subtilis ATCC 6633 at 4 ug/disk by disk diffusion method; format: functional, organism-based
Candida albicans [21] = assay: Antimicrobial activity against Candida albicans ATCC 10231 at 4 ug/disk by disk diffusion method; format: functional; settings: read-out: DIZ
Pseudomonas aeruginosa [22] = assay: Antimicrobial activity against Pseudomonas aeruginosa ATCC […] at 20 ug/disk by disk diffusion method; format: functional, organism-based; how it was run: as §2
Mycolicibacterium phlei [23] = assay: Antimicrobial activity against Mycobacterium phlei ATCC 10142 at 20 ug/disk by disk diffusion method; format: functional, organism-based; how it was run: as §2
Bacillus subtilis [24] = assay: Antimicrobial activity against Bacillus subtilis ATCC 6633 at 20 ug/disk by disk diffusion method; format: functional; settings: read-out: DIZ; how it was run: as §2
Candida albicans [25] = assay: Antimicrobial activity against Candida albicans ATCC 10231 at 20 ug/disk by disk diffusion method; format: functional, organism-based; how it was run: as §2
Staphylococcus aureus [26] = assay: Antimicrobial activity against Staphylococcus aureus ATCC 29213 at 20 ug/disk by disk diffusion method; format: functional, organism-based; how it was run: as §2
Escherichia coli [27] = assay: Antimicrobial activity against Escherichia coli ATCC 25922 at 20 ug/disk by disk diffusion method; format: functional, organism-based; how it was run: as §2

Structure (SMILES)	inhibition (INH) (Rattus norvegicus [1]) [%]	inhibition (INH) (Rattus norvegicus [2]) [%]	inhibition (INH) (Rattus norvegicus [3]) [%]	inhibition (INH) (Rattus norvegicus [4]) [%]	other results
N#Cc1c(-c2ccccc2)c(-c2ccccc2)n(Cc2ccccc2)c1N	3.04	23.8	4.23	12.59	
Nc1nc(=S)[nH]c2c1c(-c1ccccc1)cn2-c1ccc(Cl)c(Cl)c1	6.08	76.82	95.38	95.95	
N=c1c2c(-c3ccccc3)cn(-c3ccc(Cl)c(Cl)c3)c2[nH]c(=S)n1-c1ccccc1	42	68.57	48.07	76.83	
N#Cc1c(-c2ccccc2)cn(-c2ccc(Cl)c(Cl)c2)c1N	2.17	19.04	12.3	13.88	
CC1(C)S[C@@H]2[C@H](NC(=O)[C@H](N)c3ccc(O)cc3)C(=O)N2[C@H]1C(=O)O [AMOXICILLIN]					MIC (Staphylococcus aureus [5]): 16 µg/mL (≈ 43.8 µM); zone of inhibition at 25 µg/disc (Staphylococcus aureus [6]): 13 mm; diameter of the inhibition zone (DIZ) (Mycolicibacterium phlei [7]): inactive; MIC (Escherichia coli [8]): 256 µg/mL (≈ 701 µM); zone of inhibition at 25 µg/disc (Pseudomonas aeruginosa [9]): 12 mm; zone of inhibition at 25 µg/disc (Escherichia coli [10]): 13 mm; zone of inhibition at 25 µg/disc (Bacillus subtilis [11]): 12 mm; MIC (Pseudomonas aeruginosa [12]): 64 µg/mL (≈ 175 µM); diameter of the inhibition zone (DIZ) (Candida albicans [13]): inactive; MIC (Bacillus subtilis [14]): 64 µg/mL (≈ 175 µM)
Cc1c(-n2c(-c3ccccc3)c(-c3ccccc3)c3c(=N)n(-c4ccccc4)c(=S)[nH]c32)n(C)n(-c2ccccc2)c1=O	1.98				
CC(C)Cc1ccc(C(C)C(=O)O)cc1 (stereo not drawn) [IBUPROFEN]	6.08	69.52	45	60.66	
OC(Cn1cncn1)(Cn1cncn1)c1ccc(F)cc1F [FLUCONAZOLE]					diameter of the inhibition zone (DIZ) (Mycolicibacterium phlei [15]): inactive; diameter of the inhibition zone (DIZ) (Staphylococcus aureus [16]): inactive; diameter of the inhibition zone (DIZ) (Pseudomonas aeruginosa [17]): inactive; MIC (Candida albicans [18]): 512 µg/mL (≈ 1670 µM); diameter of the inhibition zone (DIZ) (Escherichia coli [19]): inactive; diameter of the inhibition zone (DIZ) (Bacillus subtilis [20]): inactive; zone of inhibition at 4 µg/disc (Candida albicans [21]): 20 mm
Nc1nc(=S)[nH]c2c1c(-c1ccccc1)c(-c1ccccc1)n2Cc1ccccc1	1.73	24.76	3.84	13.97	MIC (Staphylococcus aureus [5]): 256 µg/mL (≈ 627 µM); MIC (Bacillus subtilis [14]): 512 µg/mL (≈ 1250 µM)
S=c1[nH]c(=S)c2c(-c3ccccc3)c(-c3ccccc3)n(Cc3ccccc3)c2[nH]1	2.608	27.61	5.38	13.23	MIC (Bacillus subtilis [14]): 512 µg/mL (≈ 1200 µM)
O=c1/c(=C/c2ccccc2)sc2nc3c(c(-c4ccccc4)cn3-c3ccc(Cl)c(Cl)c3)c(=S)n12	0				
Cc1c(-n2c(-c3ccccc3)c(-c3ccccc3)c3c(=S)[nH]c(=S)[nH]c32)n(C)n(-c2ccccc2)c1=O	0	28.8	3.94	14.1	
O=c1/c(=C/c2ccccc2)sc2nc3c(c(-c4ccccc4)c(-c4ccccc4)n3Cc3ccccc3)c(=S)n12	3.498				
S=c1[nH]c(=S)c2c(-c3ccccc3)cn(-c3ccc(Cl)c(Cl)c3)c2[nH]1	1.73	26	4.48	12.53	
Cc1c(-n2c(-c3ccccc3)c(-c3ccccc3)c3c(N)nc(=S)[nH]c32)n(C)n(-c2ccccc2)c1=O	0	64.28	0	73.34	
Cc1c(-n2c(N)c(C#N)c(-c3ccccc3)c2-c2ccccc2)n(C)n(-c2ccccc2)c1=O	9.5	64.68	36.53	62.62	diameter of the inhibition zone (DIZ) (Pseudomonas aeruginosa [22]): inactive; diameter of the inhibition zone (DIZ) (Mycolicibacterium phlei [23]): inactive; zone of inhibition at 20 µg/disc (Bacillus subtilis [24]): 10 mm; diameter of the inhibition zone (DIZ) (Candida albicans [25]): inactive; MIC (Bacillus subtilis [14]): 512 µg/mL (≈ 1150 µM); diameter of the inhibition zone (DIZ) (Staphylococcus aureus [26]): inactive; diameter of the inhibition zone (DIZ) (Escherichia coli [27]): inactive
NNc1nc(N)c2c(-c3ccccc3)cn(-c3ccc(Cl)c(Cl)c3)c2n1	14.78	67.43	30	95.58	
NNc1nc(N)c2c(-c3ccccc3)c(-c3ccccc3)n(Cc3ccccc3)c2n1	10.43	79.04	61.15	73.9	
Cc1c(-n2c(-c3ccccc3)c(-c3ccccc3)c3c(=S)n4c(=O)/c(=C/c5ccccc5)sc4nc32)n(C)n(-c2ccccc2)c1=O	1.74				
